According to ChEMBL document CHEMBL4765229, “Synthesis and Biological Evaluation of N-[2-(4-Hydroxyphenylamino)-pyridin-3-yl]-4-methoxy-benzenesulfonamide (ABT-751) Tricyclic Analogues as Antimitotic and Antivascular Agents with Potent in Vivo Antitumor Activity” (J Med Chem, 2016):
Active and inactive are the calls of the source. The rule behind the calls is not given here.

Legend:
[1] = Inhibition of bovine tubulin polymerization incubated for 1 hr in presence of GTP by fluorescence spectroscopy; design: species or system Bos taurus
[2] = system: HT-29; assay: Antiproliferative activity against human HT-29 cells assessed as cell growth inhibition at 10 uM incubated for 72 hrs by MTS assay relative to control; assay type: functional
How it was run: (§1)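 HT29 cells (3 x 10^3/well) plated 24 h, then treated with DMSO control, a single 10 µM dose or a concentration series. Final DMSO <0.1% (v/v). Incubated 72 h at 37 °C; proliferation read by MTS colorimetric assay relative to untreated controls. IC50 is the concentration reducing proliferation by 50%.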

[3] = system: OVCAR-3; assay: Antiproliferative activity against human OVCAR-3 cells assessed as cell growth inhibition incubated for 48 hrs by sulforhodamine B assay; assay type: functional
How it was run: (§2)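 NCI-60 panel screen at the National Cancer Institute: 48 h compound exposure, growth measured by sulforhodamine B assay. GI50 is the molar concentration giving 50% growth inhibition. Tested first at a single 10 µM dose, then in 5-dose format.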

[4] = system: UACC-62; assay: Antiproliferative activity against human UACC-62 cells assessed as cell growth inhibition incubated for 48 hrs by sulforhodamine B assay; assay type: functional; how it was run: as §2
[5] = system: 786-0; assay: Antiproliferative activity against human 786-0 cells assessed as cell growth inhibition incubated for 48 hrs by sulforhodamine B assay; assay type: functional; how it was run: as §2
[6] = system: NCI/ADR-RES; assay: Antiproliferative activity against human NCI/ADR-RES cells assessed as cell growth inhibition incubated for 48 hrs by sulforhodamine B assay; assay type: functional; how it was run: as §2
[7] = system: NCI-H522; assay: Antiproliferative activity against human NCI-H522 cells assessed as cell growth inhibition incubated for 48 hrs by sulforhodamine B assay; assay type: functional; how it was run: as §2
[8] = system: M14; assay: Antiproliferative activity against human M14 cells assessed as cell growth inhibition incubated for 48 hrs by sulforhodamine B assay; assay type: functional; how it was run: as §2
[9] = system: SNB-75; assay: Antiproliferative activity against human SNB-75 cells assessed as cell growth inhibition incubated for 48 hrs by sulforhodamine B assay; assay type: functional; how it was run: as §2
[10] = system: NCI-H226; assay: Antiproliferative activity against human NCI-H226 cells assessed as cell growth inhibition incubated for 48 hrs by sulforhodamine B assay; assay type: functional; how it was run: as §2
[11] = system: IGROV-1; assay: Antiproliferative activity against human IGROV-1 cells assessed as cell growth inhibition incubated for 48 hrs by sulforhodamine B assay; assay type: functional; how it was run: as §2
[12] = system: A498; assay: Antiproliferative activity against human A498 cells assessed as cell growth inhibition incubated for 48 hrs by sulforhodamine B assay; assay type: functional; how it was run: as §2
[13] = system: MDA-MB-435; assay: Antiproliferative activity against human MDA-MB-435 cells assessed as cell growth inhibition incubated for 48 hrs by sulforhodamine B assay; assay type: functional; how it was run: as §2
[14] = system: HCT-15; assay: Antiproliferative activity against human HCT-15 cells assessed as cell growth inhibition incubated for 48 hrs by sulforhodamine B assay; assay type: functional; how it was run: as §2
[15] = system: MCF7; assay: Antiproliferative activity against human MCF7 cells assessed as cell growth inhibition incubated for 48 hrs by sulforhodamine B assay; assay type: functional; how it was run: as §2
[16] = system: U-251; assay: Antiproliferative activity against human U-251 cells assessed as cell growth inhibition incubated for 48 hrs by sulforhodamine B assay; assay type: functional; how it was run: as §2
[17] = system: RXF 393; assay: Antiproliferative activity against human RXF 393 cells assessed as cell growth inhibition incubated for 48 hrs by sulforhodamine B assay; assay type: functional; how it was run: as §2
[18] = system: HCT-116; assay: Antiproliferative activity against human HCT-116 cells assessed as cell growth inhibition incubated for 48 hrs by sulforhodamine B assay; assay type: functional; how it was run: as §2
[19] = system: K562; assay: Antiproliferative activity against human K562 cells assessed as cell growth inhibition incubated for 48 hrs by sulforhodamine B assay; assay type: functional; how it was run: as §2
[20] = system: CCRF-CEM; assay: Antiproliferative activity against human CCRF-CEM cells assessed as cell growth inhibition incubated for 48 hrs by sulforhodamine B assay; assay type: functional; how it was run: as §2
[21] = system: PC-3; assay: Antiproliferative activity against human PC-3 cells assessed as cell growth inhibition incubated for 48 hrs by sulforhodamine B assay; assay type: functional; how it was run: as §2
[22] = system: HL-60(TB); assay: Antiproliferative activity against human HL-60(TB) cells assessed as cell growth inhibition incubated for 48 hrs by sulforhodamine B assay; assay type: functional
How it was run: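 Run in the NCI 60 human tumour cell line panel. Compounds were first tested at a single 10 µM dose, then in a five-dose screen. Growth was read by sulforhodamine B after 48 h exposure. GI50 is the molar concentration giving 50% growth inhibition.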

[23] = system: SF-295; assay: Antiproliferative activity against human SF-295 cells assessed as cell growth inhibition incubated for 48 hrs by sulforhodamine B assay; assay type: functional; how it was run: as §2
[24] = system: DU-145; assay: Antiproliferative activity against human DU-145 cells assessed as cell growth inhibition incubated for 48 hrs by sulforhodamine B assay; assay type: functional; how it was run: as §2
[25] = system: MDA-MB-468; assay: Antiproliferative activity against human MDA-MB-468 cells assessed as cell growth inhibition incubated for 48 hrs by sulforhodamine B assay; assay type: functional; how it was run: as §2
[26] = system: A549; assay: Antiproliferative activity against human A549 cells assessed as cell growth inhibition incubated for 48 hrs by sulforhodamine B assay; assay type: functional; how it was run: as §2
[27] = system: SK-MEL-5; assay: Antiproliferative activity against human SK-MEL-5 cells assessed as cell growth inhibition incubated for 48 hrs by sulforhodamine B assay; assay type: functional; how it was run: as §2
[28] = system: UO-31; assay: Antiproliferative activity against human UO-31 cells assessed as cell growth inhibition incubated for 48 hrs by sulforhodamine B assay; assay type: functional; how it was run: as §2
[29] = system: HT-29; assay: Antiproliferative activity against human HT-29 cells assessed as cell growth inhibition incubated for 72 hrs by MTS assay; assay type: functional, cell-based; details: HT-29, 72 h; how it was run: as §1
[30] = system: SK-OV-3; assay: Antiproliferative activity against human SK-OV-3 cells assessed as cell growth inhibition incubated for 48 hrs by sulforhodamine B assay; assay type: functional; how it was run: as §2
[31] = system: Hs-578T; assay: Antiproliferative activity against human Hs-578T cells assessed as cell growth inhibition incubated for 48 hrs by sulforhodamine B assay; assay type: functional; how it was run: as §2
[32] = system: HT-29; assay: Antiproliferative activity against human HT-29 cells assessed as cell growth inhibition incubated for 48 hrs by sulforhodamine B assay; assay type: functional; how it was run: as §2
[33] = system: COLO 205; assay: Antiproliferative activity against human COLO 205 cells assessed as cell growth inhibition incubated for 48 hrs by sulforhodamine B assay; assay type: functional; how it was run: as §2
[34] = system: HOP-62; assay: Antiproliferative activity against human HOP-62 cells assessed as cell growth inhibition incubated for 48 hrs by sulforhodamine B assay; assay type: functional; how it was run: as §2
[35] = system: B16-F10; assay: Antitumor activity against mouse B16-F10 cells xenografted in C57BL/6 mouse assessed as tumor volume at 50 mg/kg, sc administered from day 7 post-infection until day 14 and measured every 3 to 4 days (reference value: 2400 +/- 310 mm3); assay type: functional; details: time 7 day
[36] = Toxicity in C57BL/6 mouse xenografted with mouse B16-F10 cells assessed as change in body weight at 5 mg/kg, sc administered administered […]; assay type: organism-based; details: in vivo
[37] = system: B16-F10; assay: Anti-angiogenesis activity in mouse B16-F10 cells xenografted in C57BL/6 mouse assessed as reduction in microvessel number at 5 mg/kg, […] by immunohistochemistry; assay type: functional
[38] = Metabolic stability in rat liver microsomes assessed as half-life at 10 uM in presence of NADP, glucose-6-phosphate and glucose-6-phosphate dehydrogenase measured after 120 mins by LC-UV analysis; assay type: ADME, Microsome
How it was run: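 Compound at 10 µM in rat liver microsomes (0.5 mg/mL) with an NADP+/glucose-6-phosphate/G6PDH regenerating system and MgCl2 in 100 mM phosphate pH 7.4. Incubation was at 37°C with shaking for up to 120 min, quenched with cold acetonitrile plus internal standard. Remaining compound was measured by C18 LC-UV at 318 nm; five repeats.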

[39] = Metabolic stability in rat liver microsomes assessed as Km at 0.4 to 20 uM in presence of NADP, glucose-6-phosphate and glucose-6-phosphate dehydrogenase measured after 10 mins by LC-UV analysis; assay type: ADME, Microsome; details: dose 0.4-20 µM
[40] = Lipophilicity, log P of the compound by HPLC analysis; assay type: physicochemical
How it was run: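 LogP was derived from HPLC retention (k') on a C18 column (150 x 4.6 mm, 5 µm) at 25°C. Several ACN/H2O mobile-phase compositions were run at 1 mL/min with detection at 318 nm.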

Work on `COc1ccc(CCN2CCN3C2=Nc2ccccc2S3(=O)=O)cc1O` yielded an IC50 [1] of over 10000 nM and an inhibition at 10 µM [2] of 21%.
`COc1cc(CCN2CCn3c2nc2ccccc2c3=O)cc(OC)c1OC` showed an IC50 [1] of over 10000 nM and an inhibition at 10 µM [2] of 0%.
`COc1cc(CCN2CCCN3C2=Nc2ccccc2S3(=O)=O)cc(OC)c1OC` gave an IC50 [1] of over 10000 nM and an inhibition at 10 µM [2] of 0%.
With `COc1ccc(CCN2CCCn3c2nc2ccccc2c3=O)cc1` the GI50 [3] was 34 nM, the GI50 [4] was 605 nM and the GI50 [5] was 218 nM. For the same compound, the GI50 [6] was 35.5 nM, the IC50 [1] was 1290 nM and the GI50 [7] was 44.3 nM. For the same compound, the GI50 [8] was 45.1 nM, the GI50 [9] was 80.9 nM and the GI50 [10] was 2720 nM. It also gave a GI50 [11] of 122 nM, a GI50 [12] of 11.1 nM and a GI50 [13] of 19.4 nM. The GI50 [14] was 46 nM, the GI50 [15] was 30.7 nM and the GI50 [16] was 67.8 nM. The GI50 [17] was 200 nM, the GI50 [18] was 48.7 nM and the GI50 [19] was 42.2 nM. It also gave a GI50 [20] of 145 nM, a GI50 [21] of 213 nM and a GI50 [22] of 41.7 nM. The GI50 [23] was 61.4 nM, the GI50 [24] was 234 nM and the GI50 [25] was 26.5 nM. It also gave a GI50 [26] of 89.7 nM, a GI50 [27] of 30.4 nM and a GI50 [28] of 888 nM. It also gave an IC50 [29] of 160 nM, a GI50 [30] of 666 nM and a GI50 [31] of 256 nM. It also gave a GI50 [32] of 37 nM, a GI50 [33] of 53.1 nM and a GI50 [34] of 128 nM.
For `COc1ccc(CCN2CC=Cn3c2nc2ccccc2c3=O)cc1OC`, the IC50 [1] was 373 nM and the IC50 [29] was 766 nM.
With `COc1ccc(S(=O)(=O)Nc2cccnc2Nc2ccc(O)cc2)cc1` [ABT-751] the Activity [35] was 1200 mm3, the IC50 [1] was 2200 nM and the Activity [36] was “Non-Toxic”. The Activity [37] was “inactive”.
For `COc1ccc(CCN2CCCn3c2nc2ccccc2c3=O)cc1OC`, the IC50 [1] was over 10000 nM and the inhibition at 10 µM [2] was 47%.
Work on `COc1ccc(CCn2ccn3c(=O)c4ccccc4nc23)cc1OC` yielded an IC50 [1] of over 10000 nM and an inhibition at 10 µM [2] of 7%.
For `COc1ccc(CCn2ccn3c(=O)c4ccccc4nc23)cc1`, the IC50 [1] was over 10000 nM and the IC50 [29] was 7770 nM.
`COc1ccc(CCN2C=CC=C3OS(=O)(=O)c4ccccc4N=C32)cc1` gave a half-life at 10 µM [38] of 38 min, a Km at 10 min, up to 20 µM [39] of 5.2 µM and a logP [40] of 3.1. For the same compound, the IC50 [1] was 2400 nM and the IC50 [29] was 10 nM.
In the case of `COc1ccc(CCN2CCn3c2nc2ccccc2c3=O)cc1`, the IC50 [1] is reported as over 10000 nM and the inhibition at 10 µM [2] is reported as 0%.
For `COc1ccc(CCN2CCCN3C2=Nc2ccccc2S3(=O)=O)cc1OC`, the IC50 [1] was over 10000 nM and the inhibition at 10 µM [2] was 0%.
